Bioassay records as filed in PubChem.
A selection: hits, their analogues and other compounds. The true share with any hit is near 1.4%.
SUMO HTRF inh: inhibitors of human SUMOylation (UBC9). HTRF SUMOylation assay, SAE1/SAE2 + UBC9, in vitro. inhibition, % at 35 µM. actives 0.36% (n = 290,000). AID 2006; in the data active = inhibition above about 50%, passing the limit was not always enough
UCH37 inh: blocks the human deubiquitinase UCH37 | Q9Y5K5 | purified proteasome/UCH37, Ub-AMC cleavage fluorescence | inhibition, % (no concentration beside the values) | actives 0.33% (n = 330,000) | AID 588478;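 active = mean inhibition over replicate wells above about 20%, limit read from the data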;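 also: 0% = compound-free wells with enzyme and 100% = wells lacking proteasome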
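Reagent: Ub-AMC substrate; assay system: Proteasome-associated human UCH37 deubiquitinase; controls: no-proteasome and no-compound wells; read-out: % inhibition of Ub-AMC cleavage fluorescence; timing: 30 min preincubation with enzyme, 25 min cleavage at room temperature; signal: AMC fluorescence from Ub-AMC cleavage, excitation 355 nm, emission 460 nm; buffer or medium: Tris-HCl pH 7.4 plus ovalbumin, ATP-MgCl2, DTT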
Neddyl block: cullin neddylation inhibition; TR-FRET cullin neddylation, biochemical; actives 0.58% (n = 360,000); inhibition, % at 25 µM; P61081+Q13564; in the data active = inhibition above about 36%
Target sequence (P61081 whole entry, looked up): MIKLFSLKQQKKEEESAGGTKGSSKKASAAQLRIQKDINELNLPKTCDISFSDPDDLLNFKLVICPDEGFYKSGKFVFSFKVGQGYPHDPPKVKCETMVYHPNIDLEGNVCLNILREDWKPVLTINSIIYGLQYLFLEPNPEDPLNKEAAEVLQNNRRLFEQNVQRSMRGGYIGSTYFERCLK
Target sequence (Q13564 whole entry, looked up): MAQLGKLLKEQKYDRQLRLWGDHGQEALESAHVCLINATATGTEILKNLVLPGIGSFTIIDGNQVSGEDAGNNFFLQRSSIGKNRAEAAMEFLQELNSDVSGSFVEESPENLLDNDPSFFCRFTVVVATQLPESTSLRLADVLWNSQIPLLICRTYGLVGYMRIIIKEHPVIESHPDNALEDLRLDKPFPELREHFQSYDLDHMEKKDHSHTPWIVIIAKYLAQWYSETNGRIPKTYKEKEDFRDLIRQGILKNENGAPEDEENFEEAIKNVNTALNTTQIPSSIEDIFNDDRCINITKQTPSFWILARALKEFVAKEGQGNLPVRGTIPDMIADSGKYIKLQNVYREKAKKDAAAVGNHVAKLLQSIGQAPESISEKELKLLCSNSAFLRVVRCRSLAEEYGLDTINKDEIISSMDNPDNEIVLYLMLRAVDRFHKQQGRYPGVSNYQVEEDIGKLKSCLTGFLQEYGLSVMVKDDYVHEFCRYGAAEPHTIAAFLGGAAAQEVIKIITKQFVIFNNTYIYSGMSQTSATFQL
Fh CTSL1 inh: cathepsin L1 inhibition, PFM18AAP counter-screen; inhibition, % at 5.96 µM; AID 1906; recombinant F. hepatica cathepsin L1, Z-Leu-Arg-MCA fluorescence; actives 0.49% (n = 300,000);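 active = inhibition above the mean of all tested compounds plus 3 SD, set per screening campaign, cut at about 17% in these data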;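 also: 0% = plate median of test compound wells and 100% = 1 µM Z-Phe-Ala-diazomethylketone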
* hit, by the source's call; i = inactive; x = no result shown.

SMILES	SUMO HTRF inh	UCH37 inh	Neddyl block	Fh CTSL1 inh
Cc1nn(-c2ccccc2)c(Cl)c1/C=N/Nc1ccc(S(=O)(=O)Nc2ccccc2C(=O)O)cc1[N+](=O)[O-]	62*	x	-23	5
Cc1ccc(NN=Cc2ccc(N3CCOCC3)cc2)cc1C	x	0	x	x
Nc1ncnc2c1ncn2[C@@H]1O[C@H](COS(=O)(=O)O)[C@@H](O)[C@H]1O	x	x	69*	x
CC1CCN(C(=O)C(Cc2ccccc2)NS(=O)(=O)c2ccc3c(c2)oc(=O)n3C)CC1 (stereo not given)	20	5	-2	-1
Cc1noc(/C=C/N(C)C)c1S(=O)(=O)N1CCC(C(=O)Nc2ccc(Cl)cc2)CC1	-6	3	-3	-2
CN(C)c1ccc(-c2nc3ccccc3c(=O)[nH]2)cc1	29	-61	42*	15
CCOC(=O)c1cn2nc(Oc3ccccc3)ccc2n1	-1	-5	16	2
NC(=O)CC(NC(=O)Cc1cccc2ccccc12)c1ccc(NCCc2ccccc2F)c([N+](=O)[O-])c1 (stereo not given)	50*	4	-40	-1
CCCCCCc1c(C)c2ccc(OCC(=O)N3CCC[C@H]3C(=O)O)c(C)c2oc1=O	13	-86	49*	3
Cc1nn(-c2ccccc2)c(N2CCCC2)c1C=O	-4	3	-9	2
Cc1cccc(C=NNC(=O)c2ccc(F)cc2)n1	x	1	x	x
O=C(NCCNC(=O)c1cccs1)c1ccco1	12	3	0	19*
CCc1ccccc1NC(=S)N1CCN(c2ccccc2F)CC1	-30	4	-7	19*
COc1ccc(/C=C2\CCCC3C2=NN(C(=O)CSc2ncn[nH]2)C3c2ccc(OC)cc2)cc1 (stereo not given)	-17	-25	44*	1
O=C(O)/C=C/C(=O)c1c(-c2ccccc2)[nH]c2ccccc12	10	3	9	58*
COc1ccc2[nH]c(C(=O)NN=Cc3ccc(O)cc3O)cc2c1	x	-57	x	x
COc1ccc(CNc2ccc3cn[nH]c3c2)c(OC)c1OC	14	22*	-22	1
O=C(NC1CCCCC1)c1ccc([N+](=O)[O-])o1	-8	3	-33	-4
O=C(CN(Cc1ccc(Cl)c(Cl)c1)S(=O)(=O)c1ccccc1)NN=Cc1ccc2c(c1)OCO2	x	0	x	x
Cc1ccccc1C(=O)N1CCN(c2nc(N3CCOCC3)nc(N3CCOCC3)n2)CC1	-17	4	-4	-2
COc1cccc(Nc2ccccc2C(=O)O)c1	-14	2	3	0
COC(=O)c1cn(CCOc2ccccc2OC)c2ccccc12	9	22*	-6	-2
Oc1ccc(/C=N/N=C/c2ccc(O)c(O)c2)cc1O	31	x	-37	2
CN(C)CCCNC(=O)C(=NO)c1ccccc1	x	3	x	x
Cc1cc(C(=O)NN=Cc2cc(C(C)(C)C)c(O)c(C(C)(C)C)c2)n[nH]1	x	2	x	x
SMILES	SUMO HTRF inh	UCH37 inh	Neddyl block	Fh CTSL1 inh
CC(=O)N1CC=C2C(C#N)=C(N)C(C#N)(C#N)[C@H](c3ccoc3)[C@H]2C1	15	-25	23	1
O=C(c1coc(=O)c(Br)c1)N1CCCc2ccccc21	29	-25	38*	0
Cc1ccc(NC(=O)C2CCCN(S(=O)(=O)c3c(C)noc3/C=C/N(C)C)C2)cc1F (stereo not given)	0	7	6	17*
Cc1cccc(-c2cc3nc(-c4ccccc4)cc(N4CCC5(CC4)OCCO5)n3n2)c1	26	-5	-110	20*
O=C(Cn1cncn1)NN=Cc1cc([N+](=O)[O-])ccc1O	x	13	x	x
CC(=NO)c1ccc2c(c1)Cc1cc([N+](=O)[O-])ccc1-2	x	x	-24	x
C[C@H](NC(=O)c1ncn2c1c(=O)[nH]c1ccc(Br)cc12)c1ccccc1	x	x	-180	x
O=C(NN=C/C=C/c1ccco1)c1cccc([N+](=O)[O-])c1	x	4	x	x
ON=CCc1[nH]c2ccccc2c1-c1ccccc1	x	1	x	x
O=C(Nc1nnc(-c2ccco2)s1)C1CCCCC1	13	-6	1	2
CCNC(=O)C(CC(C)C)NC(=O)C(CO)NC(=O)C1CCC(=O)N1 (stereo not given)	24	0	-5	1
CCOc1ccc(CCNC(=O)CCS(=O)(=O)c2ccc(OC)cc2)cc1OCC	2	30*	6	6
N#Cc1ccc(C(=O)Nc2nnc(-c3cccs3)o2)cc1	-1	13	0	6
CN(C)c1cccc2c(S(=O)(=O)N3CCCC3)cccc12	51*	-39	x	9
CC(=O)N(CCC(c1ccccc1)c1ccco1)Cc1cccs1 (stereo not given)	-11	5	1	22*
CCN(CC(=O)NCc1cccs1)C(=O)/C=C/c1cccc(OC)c1OC	x	0	46*	2
O=C(CCl)Nc1ccc(N2CCCCCC2)cc1	-17	4	0	21*
COc1ccc(-c2cc(C(F)(F)F)n3ncc(C(=O)NCc4ccco4)c3n2)cc1	64*	-48	x	1
CCc1ccc2nc(NC(=O)Cn3cnc4ccccc4c3=O)sc2c1	50*	-2	-47	2
Clc1cccc(C=NNc2nc(Cl)nc3ccccc23)c1	x	2	x	x
CC(C)(C=NO)/[N+]([O-])=C/c1ccccc1	x	4	x	x
Cc1ccc(C=NNC(=O)c2cc3c(ccc4ccccc43)o2)cc1[N+](=O)[O-]	x	1	x	x
CSc1ccc(C=NNc2ccc(S(=O)(=O)Nc3ccccc3C(=O)O)cc2[N+](=O)[O-])cc1	x	22*	-19	x
O=C(NN=Cc1cc([N+](=O)[O-])cc(Br)c1O)C12CC3CCC(CC(C3)C1)C2	x	7	x	x
Cc1cccc(C)c1NC(=O)C(c1ccnc2ccccc12)n1c(=O)c(-c2ccccc2)nc2ccccc21 (stereo not given)	x	x	20	x
SMILES	SUMO HTRF inh	UCH37 inh	Neddyl block	Fh CTSL1 inh
Cc1ccccc1Nc1cccc2nonc12	92*	-1	2	4
Cc1ccc(S(=O)(=O)N(C)N=C/C=C/c2ccccc2)cc1	x	1	x	x
S=C(Nc1ccc(Cl)cc1)Nc1cccc2cnccc12	99	-1	-26	2
Cc1ccc2c(c1)COc1c3ccc(C(=O)N[C@@H](C)CO)cc3nn1-2	18	-26	54*	3
O=C1CCCC(=NNC(=O)COc2ccc(Cl)cc2)C1	x	2	x	x
O=C(N/N=C/c1cc(Br)c(O)c(Br)c1)c1cc2c(ccc3ccccc32)o1	32	x	51*	x
O=C(CSCc1ccc(Cl)cc1)NN=Cc1ccco1	x	2	x	x
Cc1nn(-c2ccccc2)c(Oc2ccc(F)cc2)c1C=Nn1cnnc1	x	2	x	x
Nc1ccccc1C(=O)NCC1(c2ccccc2)CCCC1	10	-39	x	18*
CCOC(=O)c1c(C)oc(/N=C/c2ccccc2O)c1C#N	-32	x	5	17*
O=C(CC(=O)NC1CCCCC1)NN=Cc1ccc(Cl)cc1	x	27*	x	x
